Experimental findings from ChEMBL document CHEMBL4229355, “Synthesis of 3'-halo-5'-norcarbocyclic nucleoside phosphonates as potent anti-HIV agents” (Eur J Med Chem, 2018) are described below.

Each structure is given as a SMILES string. Active and inactive are the calls of the source. The calls are words filed in the database; no cut-off is given here.

Data set [1] has as its system Human immunodeficiency virus 1. As to the kind of experiment: Antiviral activity against HIV1 LAI infected in PHA-P activated human PBMC assessed as reduction in viral replication preincubated with cells for 30 mins followed by viral infection and measured at day 7 post infection by reverse transcriptase activity-based assay. The following applies: Human immunodeficiency virus 1, LAI. Type of data set: functional, organism-based. Summed up:
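PHA-P-activated PBMCs (1.5 × 10⁵ cells) pre-treated 30 min with increasing compound concentrations, then infected with HIV-1 LAI at 100 TCID₅₀; supernatants harvested day 7 post-infection and stored at −20 °C. Percent inhibition of RT activity plotted against concentration and fitted to quadratic curves to give EC₅₀. Mean from 3 blood donors.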

Data set [2] is described as follows: Cytotoxicity against human PBMC assessed as reduction in cell growth after 7 days by MTT assay. Type of data set: cell-based. Summed up:
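Percent cell viability plotted against compound concentration and fitted to quadratic curves; CC₅₀ is the concentration reducing cell growth by 50%.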

For another data set, the system named is Zika virus. As to the kind of experiment: Antiviral activity against Zika virus. The format is functional, organism-based.
The test system of a further data set is dengue virus type 2. Put plainly: Antiviral activity against Dengue virus 2. The format is functional, organism-based.
The test system of the next data set is Human alphaherpesvirus 1. As to the kind of experiment: Antiviral activity against HSV-1. Type of data set: functional, organism-based.
The next data set has as its system Human alphaherpesvirus 2. Put plainly: Antiviral activity against HSV-2. Type of data set: functional, organism-based.
In a further data set the test system is Chikungunya virus. As to the kind of experiment: Antiviral activity against Chikungunya virus. The format is functional, organism-based.

On to `O=P(O)(O)CO[C@H]1C[C@@H](n2cnc3c(O)ncnc32)C=C1I` (racemic), for which, in data set [1], the EC50 was at least 10 µM. Moreover, in data set [2], the CC50 at 168 h is at least 10 µM. Besides, the outcome in the data set with Zika virus, in the data set on dengue virus type 2, with Human alphaherpesvirus 1, in the data set on Human alphaherpesvirus 2 and in the data set on Chikungunya virus was inactive.

As for `Nc1nc(O)c2ncn([C@H]3C=C(I)[C@@H](OCP(=O)(O)O)C3)c2n1` (racemic), the EC50 in data set [1] is at least 10 µM. Further, the CC50 at 168 h in data set [2] was at least 10 µM. In addition, the outcome with Zika virus, in the data set with dengue virus type 2, with Human alphaherpesvirus 1, in the data set on Human alphaherpesvirus 2 and with Chikungunya virus was inactive.

As for `Nc1ncnc2c1ncn2[C@H]1C=C(I)[C@@H](OCP(=O)(O)O)C1` (racemic), the EC50 in data set [1] was found to be 5.9 µM. In addition, the CC50 at 168 h in data set [2] was at least 10 µM. The outcome in the data set on Zika virus, with dengue virus type 2, with Human alphaherpesvirus 1, in the data set with Human alphaherpesvirus 2 and in the data set with Chikungunya virus was inactive.

With `O=P(O)(O)CO[C@H]1C[C@@H](n2cnc3c(NC4CC4)ncnc32)C=C1I` (racemic), the EC50 in data set [1] was at least 10 µM. Moreover, the CC50 at 168 h in data set [2] was at least 10 µM. Besides, the result in the data set on Zika virus, with dengue virus type 2, with Human alphaherpesvirus 1, with Human alphaherpesvirus 2 and in the data set with Chikungunya virus was inactive.

As for `Nc1nc2c(ncn2[C@H]2C=C(F)[C@@H](OCP(=O)(O)O)C2)c(=O)[nH]1` (racemic), the EC50 in data set [1] is at least 10 µM. In addition, the CC50 at 168 h in data set [2] is at least 10 µM. The result in the data set on Zika virus, with dengue virus type 2, with Human alphaherpesvirus 1, with Human alphaherpesvirus 2 and with Chikungunya virus was inactive.

In the case of `Nc1ncnc2c1ncn2[C@H]1C=C(F)[C@@H](OCP(=O)(O)O)C1` (racemic), the EC50 in data set [1] worked out at 0.88 µM. For the same molecule, the CC50 at 168 h in data set [2] was at least 10 µM. Further, the result with Zika virus, in the data set with dengue virus type 2, in the data set with Human alphaherpesvirus 1, with Human alphaherpesvirus 2 and with Chikungunya virus was inactive.

Take `C[C@H](Cn1cnc2c(N)ncnc21)OCP(=O)(O)O` [TENOFOVIR ANHYDROUS]: in data set [1], the EC50 came to 1.1 µM. Also, in data set [2], the CC50 at 168 h was at least 10 µM.
